According to ChEMBL document CHEMBL1817561, “5a-Carba-β-D-glucopyranose derivatives as novel sodium-dependent glucose cotransporter 2 (SGLT2) inhibitors for the treatment of type 2 diabetes” (Bioorg Med Chem, 2011):
Calls of active or inactive are those of the source. No cut-off for these calls is given here.

Legend:
[1] = molecular target: T1, Sodium/glucose cotransporter 2 (Homo sapiens, UniProt P31639); assay: Inhibition of human SGLT2 expressed in CHO cells assessed as [14C]AMG uptake after 45 mins; format: cell-based
T1 sequence (P31639 whole entry): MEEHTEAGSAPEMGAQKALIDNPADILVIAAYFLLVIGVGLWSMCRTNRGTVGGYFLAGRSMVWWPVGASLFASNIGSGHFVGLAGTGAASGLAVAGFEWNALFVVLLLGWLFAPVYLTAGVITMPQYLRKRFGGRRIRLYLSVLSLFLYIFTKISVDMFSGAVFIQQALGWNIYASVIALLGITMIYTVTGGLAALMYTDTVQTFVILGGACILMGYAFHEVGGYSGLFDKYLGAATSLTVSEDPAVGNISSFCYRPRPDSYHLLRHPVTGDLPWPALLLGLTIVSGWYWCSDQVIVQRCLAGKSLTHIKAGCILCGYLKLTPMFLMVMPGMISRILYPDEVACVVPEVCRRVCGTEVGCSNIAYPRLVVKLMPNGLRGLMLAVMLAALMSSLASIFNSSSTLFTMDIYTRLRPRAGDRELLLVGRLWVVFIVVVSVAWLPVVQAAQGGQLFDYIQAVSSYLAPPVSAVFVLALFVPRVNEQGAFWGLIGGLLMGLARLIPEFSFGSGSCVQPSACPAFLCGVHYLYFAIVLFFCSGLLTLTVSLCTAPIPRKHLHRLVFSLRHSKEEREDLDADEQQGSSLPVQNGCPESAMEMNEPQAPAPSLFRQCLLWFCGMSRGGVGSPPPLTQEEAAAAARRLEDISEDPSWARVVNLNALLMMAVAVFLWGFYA
Summary of the method: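 Cells incubated 45 min in reaction buffer with compound plus 1 mM AMG containing [14C]AMG; uptake read as radioactivity in cell lysates. IC50 from four-parameter logistic curve fit; means of multiple independent experiments, with phlorizin and reference standard included in every run.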

Mus musculus = assay: Antidiabetic activity in db/db mouse assessed as reduction of blood glucose level at 100 mg/kg, po after 8 hrs by hexokinase method; format: functional, organism-based; set-up: dose 100 mg/kg
Summary of the method: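 Male db/db mice on regular chow; single oral gavage dose of 100 mg/kg as homogeneous suspension in 0.5% carboxymethylcellulose sodium. Blood sampled before dosing and at 1, 2, 4, 6, 8, 10 and 24 h; glucose measured by hexokinase method.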

Structure (SMILES)	IC50 [1]	Activity (Mus musculus)
COc1ccc(Cc2ccccc2O[C@@H]2O[C@H](CO)[C@@H](O)[C@H](O)[C@H]2O)cc1 [SERGLIFLOZIN A]	4.8 nM	
COc1ccc(Cc2ccccc2O[C@@H]2C[C@H](CO)[C@@H](O)[C@H](O)[C@H]2O)cc1	42 nM	Active
C=Cc1ccc(Cc2ccccc2O[C@@H]2C[C@H](CO)[C@@H](O)[C@H](O)[C@H]2O)cc1	29 nM	
OC[C@H]1C[C@@H](Oc2ccccc2Cc2ccc(C(F)(F)F)cc2)[C@H](O)[C@@H](O)[C@@H]1O	120 nM	
OC[C@H]1C[C@@H](Oc2ccccc2Cc2ccc(C3CC3)cc2)[C@H](O)[C@@H](O)[C@@H]1O	11 nM	
CCc1ccc(Cc2ccccc2O[C@@H]2C[C@H](CO)[C@@H](O)[C@H](O)[C@H]2O)cc1	28 nM	
CC(C)c1ccc(Cc2ccccc2O[C@@H]2C[C@H](CO)[C@@H](O)[C@H](O)[C@H]2O)cc1	150 nM	
OC[C@H]1C[C@@H](Oc2ccccc2Cc2ccccc2)[C@H](O)[C@@H](O)[C@@H]1O	690 nM	
OC[C@H]1C[C@@H](Oc2ccccc2Cc2ccc(F)cc2)[C@H](O)[C@@H](O)[C@@H]1O	630 nM	
OC[C@H]1C[C@@H](Oc2ccccc2Cc2ccc(Cl)cc2)[C@H](O)[C@@H](O)[C@@H]1O	150 nM	

Further lines, with some results ahead:

IC50 [1]	Structure (SMILES)	Activity (Mus musculus)
260 nM	CCOC(=O)OC[C@H]1O[C@@H](Oc2ccccc2Cc2ccc(OC)cc2)[C@H](O)[C@@H](O)[C@@H]1O [SERGLIFLOZIN ETABONATE]	Active
19 nM	CSc1ccc(Cc2ccccc2O[C@@H]2C[C@H](CO)[C@@H](O)[C@H](O)[C@H]2O)cc1	
290 nM	OC[C@H]1C[C@@H](Oc2ccccc2Cc2ccc(O)cc2)[C@H](O)[C@@H](O)[C@@H]1O	
59 nM	Cc1ccc(Cc2ccccc2O[C@@H]2C[C@H](CO)[C@@H](O)[C@H](O)[C@H]2O)cc1	
120 nM	CCCc1ccc(Cc2ccccc2O[C@@H]2C[C@H](CO)[C@@H](O)[C@H](O)[C@H]2O)cc1	
110 nM	CCOc1ccc(Cc2ccccc2O[C@@H]2C[C@H](CO)[C@@H](O)[C@H](O)[C@H]2O)cc1	
